Results taken from ChEMBL document CHEMBL3244279, “Synthesis and pharmacological evaluation of a clofibrate-related tricyclic spirolactone, 5-chloro-4',5-dihydrospiro[benzofuran-2(3H),3'(2'H)-furan]-2'-one” (J Med Chem, 1978).
Active and inactive are the calls of the source. The rule behind the calls is not given here.

Experiments:
Rattus norvegicus [1] = assay: Modulation of ethylmorphine N-demethylase activity in sucrose-fed Sprague-Dawley rat liver microsomes assessed as formaldehyde formation using ethylmorphine as substrate at 0.4 mmol/kg, po bid for 7 days (reference value: 6.40 to 9.36 nmol/mg/min); type: functional
Rattus norvegicus [2] = assay: Modulation of HMG-CoA reductase activity in sucrose-fed Sprague-Dawley rat liver assessed as mevalonic acid formation using DL-3-hydroxy-3-methylglutaryl-3-14C-CoA as substrate at 0.4 mmol/kg, po bid for 7 days (reference value: 8.27 to 8.3 nmol/mg/hr); type: functional
Rattus norvegicus [3] = assay: Antilipidemic activity in sucrose-fed Sprague-Dawley rat assessed as serum cholesterol level at 0.4 mmol/kg, po bid for 7 days measured on day 0 (reference value: 69 +/- 9 mg/dL); type: functional
Rattus norvegicus [4] = assay: Antilipidemic activity in sucrose-fed Sprague-Dawley rat assessed as serum cholesterol level at 0.4 mmol/kg, po bid for 7 days measured on day 7 (reference value: 92 +/- 22 mg/dL); type: functional
Rattus norvegicus [5] = assay: Modulation of triglyceride level in sucrose-fed Sprague-Dawley rat liver at 0.4 mmol/kg, po bid for 7 days (reference value: 7.26 to 8.29 mg/g); type: functional
Rattus norvegicus [6] = assay: Antilipidemic activity in Triton WR-1339-induced hyperlipidemic Sprague-Dawley rat model assessed as plasma cholesterol level at 0.124 mmol/kg, po (reference value: 166 +/- 17.8 mg/dL)
Rattus norvegicus [7] = assay: Modulation of liver weight in sucrose-fed Sprague-Dawley rat at 0.4 mmol/kg, po bid for 7 days (reference value: 11.30 to 13.16 gms); type: functional
Rattus norvegicus [8] = assay: Antilipidemic activity in sucrose-fed Sprague-Dawley rat assessed as serum triglyceride level at 0.4 mmol/kg, po bid for 7 days measured on day 0 (reference value: 157.1 +/- 77.8 mg/dL); type: functional
Rattus norvegicus [9] = assay: Modulation of liver microsomal protein level in sucrose-fed Sprague-Dawley rat at 0.4 mmol/kg, po bid for 7 days measured per gm of tissue (reference value: 25.0 to 27.2 mg); type: functional
Rattus norvegicus [10] = assay: Antilipidemic activity in 48-hrs starved normal Sprague-Dawley rat model assessed as plasma cholesterol level at 0.124 mmol/kg, po (reference value: 88.7 +/- 6.9 mg/dL); type: functional
Rattus norvegicus [11] = assay: Modulation of cytochrome b5 activity in sucrose-fed Sprague-Dawley rat liver microsomes at 0.4 mmol/kg, po bid for 7 days measured per mg of protein (reference value: 0.185 to 0.213 nmol); type: functional
How it was run: (§1)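 Sucrose-fed male rats dosed orally 0.4 mmol/kg twice daily for 7 days, controls vehicle; livers taken under ether anesthesia, microsomes prepared. Cytochrome P-450 and b5 estimated by the Kinoshita–Horie procedure, per mg microsomal protein. Mean ± SD, n = 5; Student's t test.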

Rattus norvegicus [12] = assay: Modulation of cholesterol level in sucrose-fed Sprague-Dawley rat liver at 0.4 mmol/kg, po bid for 7 days (reference value: 1.81 to 2.17 mg/g); type: functional
[13] = Drug metabolism in Sprague-Dawley rat serum assessed as esterase-mediated hydrolysis measured after 5 mins; type: ADME, cell-free
How it was run: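 Pooled serum from ether-anesthetized male Sprague-Dawley rats (300–350 g; aortic blood with EDTA). 0.1 mL of 0.05 M ethanolic stock added to 6.0 mL serum, 37 °C with shaking; samples at 0, 5, 10, 30, 60 min extracted into isooctane–EtOH (95:5) with saturated NaCl; loss of parent read at 250 nm.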

Rattus norvegicus [14] = assay: Modulation of cytochrome-P450 activity in sucrose-fed Sprague-Dawley rat liver microsomes at 0.4 mmol/kg, po bid for 7 days measured per mg of protein (reference value: 0.477 to 0.593 nmol); type: functional; how it was run: as §1
[15] = Drug metabolism in Ringer bicarbonate buffer assessed as hydrolysis at pH 7.4 measured after 60 mins; type: physicochemical; conditions: read-out: Drug metabolism
How it was run: (§2)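 Nonenzymatic hydrolysis: 0.1 mL of 0.05 M ethanolic stock added to 6.0 mL Ringer bicarbonate buffer, pH 7.4, 37 °C with shaking. Aliquots at 0–60 min extracted into isooctane–EtOH (95:5) with saturated NaCl; disappearance of parent tracked at 250 nm.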

Rattus norvegicus [16] = assay: Antilipidemic activity in Triton WR-1339-induced hyperlipidemic Sprague-Dawley rat model assessed as plasma triglyceride level at 0.124 mmol/kg, po (reference value: 98.5 +/- 16.9 mg/dL)
Rattus norvegicus [17] = assay: Modulation of liver to body weight ratio in sucrose-fed Sprague-Dawley rat at 0.4 mmol/kg, po bid for 7 days (reference value: 3.88 to 4.06%); type: functional
Rattus norvegicus [18] = assay: Modulation of NADPH-cytochrome c reductase activity in sucrose-fed Sprague-Dawley rat liver microsomes assessed as cytochrome c reduction at 0.4 mmol/kg, po bid for 7 days (reference value: 202.5 +/- 27.9 nmol/mg/min); type: functional
Rattus norvegicus [19] = assay: Antilipidemic activity in normal Sprague-Dawley rat assessed at 0.4 mmol/kg, po bid for 7 days; type: functional, organism-based
Rattus norvegicus [20] = assay: Antilipidemic activity in sucrose-fed Sprague-Dawley rat assessed as serum triglyceride level at 0.4 mmol/kg, po bid for 7 days measured on day 7 (reference value: 115.6 +/- 19.4 mg/dL); type: functional
Rattus norvegicus [21] = assay: Antilipidemic activity in 48-hrs starved normal Sprague-Dawley rat model assessed as plasma triglyceride level at 0.124 mmol/kg, po (reference value: 20.8 +/- 5.5 mg/dL); type: functional
Rattus norvegicus [22] = assay: Antilipidemic activity in normal Sprague-Dawley rat assessed as serum cholesterol level at 0.4 mmol/kg, po bid for 7 days (reference value: 59.1 to 81.6 mg/dL); type: functional
How it was run: (§3)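 Normal male Sprague-Dawley rats dosed orally twice daily, 0.4 mmol/kg […], for 7 days; controls received vehicle. Serum cholesterol and triglycerides measured at end of treatment; two separate experiments. Mean ± SD, n = 5; Student's t test vs control.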

Rattus norvegicus [23] = assay: Modulation of liver microsomal protein level in sucrose-fed Sprague-Dawley rat at 0.4 mmol/kg, po bid for 7 days measured per gm of tissue (reference value: 25.0 +/- 2.5 mg); type: functional
Rattus norvegicus [24] = assay: Modulation of liver to body weight ratio in sucrose-fed Sprague-Dawley rat at 0.4 mmol/kg, po bid for 7 days (reference value: 4.06 +/- 0.25%); type: functional
Rattus norvegicus [25] = assay: Modulation of cholesterol level in normal Sprague-Dawley rat liver at 0.4 mmol/kg, po bid for 7 days (reference value: 2.73 to 3.28 mg/g); type: functional
Rattus norvegicus [26] = assay: Modulation of cholesterol level in sucrose-fed Sprague-Dawley rat liver at 0.4 mmol/kg, po bid for 7 days (reference value: 2.17 +/- 0.26 mg/g); type: functional
Rattus norvegicus [27] = assay: Modulation of liver weight in sucrose-fed Sprague-Dawley rat at 0.4 mmol/kg, po bid for 7 days (reference value: 13.16 +/- 0.61 gms); type: functional
Rattus norvegicus [28] = assay: Antilipidemic activity in normal Sprague-Dawley rat assessed as serum triglyceride level at 0.4 mmol/kg, po bid for 7 days (reference value: 61.2 to 69.1 mg/dL); type: functional; how it was run: as §3
Rattus norvegicus [29] = assay: Modulation of liver to body weight ratio in normal Sprague-Dawley rat at 0.4 mmol/kg, po bid for 7 days (reference value: 4.21 to 4.59%); type: functional
Rattus norvegicus [30] = assay: Modulation of liver microsomal protein level in normal Sprague-Dawley rat at 0.4 mmol/kg, po bid for 7 days measured per gm of tissue (reference value: 25.4 to 29.0 mg); type: functional
Rattus norvegicus [31] = assay: Antilipidemic activity in Triton WR-1339-induced hyperlipidemic Sprague-Dawley rat model assessed as plasma cholesterol level at 0.124 mmol/kg, po (reference value: 183 +/- 101 mg/dL)
[32] = Drug metabolism in Sprague-Dawley rat serum assessed as esterase-mediated hydrolysis at 0.05 M measured after 5 mins; type: ADME, cell-free; conditions: read-out: Drug metabolism
Rattus norvegicus [33] = assay: Modulation of triglyceride level in normal Sprague-Dawley rat liver at 0.4 mmol/kg, po bid for 7 days (reference value: 2.73 to 3.36 mg/g); type: functional
Rattus norvegicus [34] = assay: Modulation of cytochrome b5 activity in sucrose-fed Sprague-Dawley rat liver microsomes at 0.4 mmol/kg, po bid for 7 days measured per mg of protein (reference value: 0.213 +/- 0.032 nmol); type: functional; how it was run: as §1
Rattus norvegicus [35] = assay: Modulation of HMG-CoA reductase activity in normal Sprague-Dawley rat liver assessed as mevalonic acid formation using DL-3-hydroxy-3-methylglutaryl-3-14C-CoA as substrate at 0.4 mmol/kg, po bid for 7 days (reference value: 49.1 +/- 6.7 nmol/mg/hr); type: functional
Rattus norvegicus [36] = assay: Modulation of triglyceride level in sucrose-fed Sprague-Dawley rat liver at 0.4 mmol/kg, po bid for 7 days (reference value: 8.29 +/- 2.24 mg/g); type: functional
Rattus norvegicus [37] = assay: Antilipidemic activity in Triton WR-1339-induced hyperlipidemic Sprague-Dawley rat model assessed as plasma triglyceride level at 0.124 mmol/kg, po (reference value: 156 +/- 184 mg/dL)
Rattus norvegicus [38] = assay: Antilipidemic activity in 48-hrs starved normal Sprague-Dawley rat model assessed as plasma triglyceride level at 0.124 mmol/kg, po (reference value: 20.9 +/- 11.3 mg/dL); type: functional
Rattus norvegicus [39] = assay: Modulation of cytochrome-P450 activity in sucrose-fed Sprague-Dawley rat liver microsomes at 0.4 mmol/kg, po bid for 7 days measured per mg of protein (reference value: 0.593 +/- 0.059 nmol); type: functional; how it was run: as §1
Rattus norvegicus [40] = assay: Modulation of HMG-CoA reductase activity in sucrose-fed Sprague-Dawley rat liver assessed as mevalonic acid formation using DL-3-hydroxy-3-methylglutaryl-3-14C-CoA as substrate at 0.4 mmol/kg, po bid for 7 days (reference value: 8.27 +/- 1.18 nmol/mg/hr); type: functional
[41] = Drug metabolism in Ringer bicarbonate buffer assessed as hydrolysis at 0.05 M at pH 7.4 measured after 60 mins; type: physicochemical; how it was run: as §2
Rattus norvegicus [42] = assay: Modulation of liver weight in normal Sprague-Dawley rat at 0.4 mmol/kg, po bid for 7 days (reference value: 6.73 to 8.71 gms); type: functional
Rattus norvegicus [43] = assay: Antilipidemic activity in 48-hrs starved normal Sprague-Dawley rat model assessed as plasma cholesterol level at 0.124 mmol/kg, po (reference value: 90.1 +/- 8.8 mg/dL); type: functional
Rattus norvegicus [44] = assay: Modulation of ethylmorphine N-demethylase activity in sucrose-fed Sprague-Dawley rat liver microsomes assessed as formaldehyde formation using ethylmorphine as substrate at 0.4 mmol/kg, po bid for 7 days (reference value: 9.36 +/- 0.50 nmol/mg/min); type: functional

CCOC(=O)C(C)(C)Oc1ccc(Cl)cc1 [CLOFIBRATE]
Activity (Rattus norvegicus [1]): 7.91 nmol/mg/min | Activity (Rattus norvegicus [2]): 2.7 nmol/mg/h | Activity (Rattus norvegicus [3]): 74 mg/dL | Activity (Rattus norvegicus [4]): 36 mg/dL | Activity (Rattus norvegicus [5]): 3.05 mg/g | Activity (Rattus norvegicus [6]): 93.2 mg/dL | Activity (Rattus norvegicus [7]): 14.32 g | Activity (Rattus norvegicus [8]): 153 mg/dL | Activity (Rattus norvegicus [9]): 29.2 mg | Activity (Rattus norvegicus [10]): 87 mg/dL | Activity (Rattus norvegicus [11]): 0.169 nmol | Activity (Rattus norvegicus [12]): 1.76 mg/g | metabolised at 5 min [13]: > 90% | Activity (Rattus norvegicus [14]): 0.806 nmol | degraded at 1 h [15]: < 20% | Activity (Rattus norvegicus [16]): 22.3 mg/dL | Activity (Rattus norvegicus [17]): 5.01% | Activity (Rattus norvegicus [18]): 308.3 nmol/mg/min | Activity (Rattus norvegicus [19]): Active | Activity (Rattus norvegicus [20]): 50.2 mg/dL | Activity (Rattus norvegicus [21]): 24.1 mg/dL

O=C1OCCC12Cc1cc(Cl)ccc1O2 (stereo not drawn)
Activity (Rattus norvegicus [22]): 58.6 mg/dL | Activity (Rattus norvegicus [3]): 67 mg/dL | Activity (Rattus norvegicus [4]): 103 mg/dL | Activity (Rattus norvegicus [23]): 27.8 mg | Activity (Rattus norvegicus [24]): 4.18% | Activity (Rattus norvegicus [25]): 3.18 mg/g | Activity (Rattus norvegicus [26]): 2.32 mg/g | Activity (Rattus norvegicus [8]): 142 mg/dL | Activity (Rattus norvegicus [27]): 13.16 g | Activity (Rattus norvegicus [28]): 66.5 mg/dL | Activity (Rattus norvegicus [29]): 4.5% | Activity (Rattus norvegicus [30]): 27.3 mg | Activity (Rattus norvegicus [31]): 131 mg/dL | metabolised at 5 min [32]: > 90% | Activity (Rattus norvegicus [33]): 3.17 mg/g | Activity (Rattus norvegicus [34]): 0.173 nmol | Activity (Rattus norvegicus [35]): 45 nmol/mg/h | Activity (Rattus norvegicus [36]): 10.02 mg/g | Activity (Rattus norvegicus [37]): 20.6 mg/dL | Activity (Rattus norvegicus [38]): 18.5 mg/dL | Activity (Rattus norvegicus [39]): 0.55 nmol | Activity (Rattus norvegicus [40]): 7.1 nmol/mg/h | Activity (Rattus norvegicus [20]): 121.5 mg/dL | degraded at 1 h [41]: < 20% | Activity (Rattus norvegicus [42]): 7.87 g | Activity (Rattus norvegicus [43]): 91.8 mg/dL | Activity (Rattus norvegicus [44]): 9.8 nmol/mg/min
